Data taken from ChEMBL document CHEMBL2311296, “Discovery of a potent and isoform-selective targeted covalent inhibitor of the lipid kinase PI3Kα” (J Med Chem, 2013).
pIC50: −log10 of the molar value. Active and inactive are the calls of the source. No cut-off for these calls is given here.

Assays:
[1] = biological target: Phosphatidylinositol 4,5-bisphosphate 3-kinase catalytic subunit alpha isoform (Homo sapiens) (UniProt P42336); settings: SK-OV-3, 500 nM
MCF7 = test: Growth inhibition of human MCF7 cells assessed as cell viability after 96 hrs by Cell Titre Glo assay; assay type: functional; settings: MCF7, 96 h
[2] = biological target: Phosphatidylinositol 4,5-bisphosphate 3-kinase catalytic subunit alpha isoform (Homo sapiens) (UniProt P42336); settings: SK-OV-3, 1 to 1000 nM
SK-OV-3 = test: Growth inhibition of human SKOV3 cells assessed as cell viability after 96 hrs by Cell Titre Glo assay; assay type: functional; settings: SK-OV-3, 96 h
[3] = biological target: T1, Phosphatidylinositol 4,5-bisphosphate 3-kinase catalytic subunit beta isoform (Homo sapiens, UniProt P42338); test: Inhibition of PI3Kbeta (unknown origin) by HTRF assay
Procedure, shortened: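 PI3Kβ tested in a 10-concentration curve, 3-fold serial dilution starting at 1 μM, at 10 μM ATP. Substrate phosphatidylinositol 4,5-bisphosphate, HTRF read-out. Value reported as apparent IC50 from an end-point assay.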
Target sequence in this assay (P42338 whole entry, canonical isoform): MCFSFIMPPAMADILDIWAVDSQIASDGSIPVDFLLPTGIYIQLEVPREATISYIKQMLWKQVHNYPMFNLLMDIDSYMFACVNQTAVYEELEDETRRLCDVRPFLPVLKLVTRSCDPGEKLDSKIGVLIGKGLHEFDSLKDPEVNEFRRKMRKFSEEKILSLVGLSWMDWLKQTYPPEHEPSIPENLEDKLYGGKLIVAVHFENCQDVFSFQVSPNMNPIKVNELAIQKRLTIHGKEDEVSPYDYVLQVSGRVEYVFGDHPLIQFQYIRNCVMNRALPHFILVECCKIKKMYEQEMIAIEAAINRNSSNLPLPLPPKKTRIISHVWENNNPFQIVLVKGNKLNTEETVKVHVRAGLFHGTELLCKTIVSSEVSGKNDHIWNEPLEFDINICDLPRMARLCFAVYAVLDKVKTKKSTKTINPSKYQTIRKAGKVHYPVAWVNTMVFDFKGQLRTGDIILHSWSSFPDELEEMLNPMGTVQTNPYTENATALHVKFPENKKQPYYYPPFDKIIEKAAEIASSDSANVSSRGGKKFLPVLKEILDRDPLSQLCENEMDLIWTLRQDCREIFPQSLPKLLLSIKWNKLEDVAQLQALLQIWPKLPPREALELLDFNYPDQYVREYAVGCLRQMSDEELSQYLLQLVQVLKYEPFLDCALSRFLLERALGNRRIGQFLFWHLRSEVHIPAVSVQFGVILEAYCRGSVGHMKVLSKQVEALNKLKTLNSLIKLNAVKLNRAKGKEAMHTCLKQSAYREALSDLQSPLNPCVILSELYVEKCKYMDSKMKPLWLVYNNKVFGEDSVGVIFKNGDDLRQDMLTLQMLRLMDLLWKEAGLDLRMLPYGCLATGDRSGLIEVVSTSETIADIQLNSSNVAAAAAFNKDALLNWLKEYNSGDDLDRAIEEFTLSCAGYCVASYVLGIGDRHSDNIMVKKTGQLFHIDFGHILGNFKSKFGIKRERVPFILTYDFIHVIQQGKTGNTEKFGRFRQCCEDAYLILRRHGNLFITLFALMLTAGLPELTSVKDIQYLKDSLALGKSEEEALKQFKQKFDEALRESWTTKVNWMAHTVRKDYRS

[4] = biological target: Phosphatidylinositol 4,5-bisphosphate 3-kinase catalytic subunit gamma isoform (Homo sapiens, UniProt P48736); test: Inhibition of PI3Kgamma (unknown origin) by HTRF assay
Procedure, shortened: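 Contract lab panel, end-point HTRF format with phosphatidylinositol 4,5-bisphosphate as substrate and 10 μM ATP. Ten-point curve, 3-fold serial dilutions starting at 1 μM. Reported as an apparent IC50 (IC50App).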

[5] = biological target: T1, Phosphatidylinositol 4,5-bisphosphate 3-kinase catalytic subunit beta isoform; test: Binding affinity to human PI3Kbeta after 1 hr by MALDI TOF/TOF mass spectrometry
Procedure, shortened: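 Compound incubated with recombinant PI3K isoform enzyme at a 10:1 compound-to-enzyme molar ratio, room temperature, 1 h; covalent adduct formation read by mass spectrometry.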
Target sequence in this assay (P42338 whole entry, looked up, canonical isoform): as the sequence (P42338 whole entry, canonical isoform) above

[6] = biological target: T2, Phosphatidylinositol 4,5-bisphosphate 3-kinase catalytic subunit delta isoform (Homo sapiens, UniProt O00329); test: Inhibition of PI3Kdelta (unknown origin) by HTRF assay
T2 sequence (O00329 whole entry): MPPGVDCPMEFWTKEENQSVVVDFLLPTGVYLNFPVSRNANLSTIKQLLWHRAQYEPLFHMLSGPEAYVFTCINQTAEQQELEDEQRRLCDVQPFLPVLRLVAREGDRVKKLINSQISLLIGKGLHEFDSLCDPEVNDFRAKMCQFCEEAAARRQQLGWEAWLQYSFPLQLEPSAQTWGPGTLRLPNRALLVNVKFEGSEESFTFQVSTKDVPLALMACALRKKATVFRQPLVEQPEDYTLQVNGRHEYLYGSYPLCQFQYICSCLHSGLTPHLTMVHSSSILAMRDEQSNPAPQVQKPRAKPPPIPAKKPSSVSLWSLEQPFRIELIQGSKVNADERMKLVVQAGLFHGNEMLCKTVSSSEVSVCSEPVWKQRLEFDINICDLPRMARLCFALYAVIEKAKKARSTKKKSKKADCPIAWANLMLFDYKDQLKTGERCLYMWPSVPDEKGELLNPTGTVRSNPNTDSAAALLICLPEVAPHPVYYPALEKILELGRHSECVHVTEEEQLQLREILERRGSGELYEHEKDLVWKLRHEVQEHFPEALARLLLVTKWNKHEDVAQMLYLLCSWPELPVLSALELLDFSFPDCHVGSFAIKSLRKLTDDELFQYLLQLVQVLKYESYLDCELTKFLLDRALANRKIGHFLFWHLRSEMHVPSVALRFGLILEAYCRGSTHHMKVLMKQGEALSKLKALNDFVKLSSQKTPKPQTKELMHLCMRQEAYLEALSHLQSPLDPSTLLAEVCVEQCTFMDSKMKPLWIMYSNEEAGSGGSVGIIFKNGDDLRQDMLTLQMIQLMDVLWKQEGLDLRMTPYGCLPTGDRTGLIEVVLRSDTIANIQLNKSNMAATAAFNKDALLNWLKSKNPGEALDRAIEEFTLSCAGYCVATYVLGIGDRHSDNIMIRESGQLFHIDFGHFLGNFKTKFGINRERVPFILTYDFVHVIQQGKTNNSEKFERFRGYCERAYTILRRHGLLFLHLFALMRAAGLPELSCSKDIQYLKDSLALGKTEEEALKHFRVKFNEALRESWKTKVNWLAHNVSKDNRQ

Plasma = test: Plasma protein binding in human albumin-depleted plasma after 1 to 3 hrs by MALDI TOF/TOF mass spectrometry; assay type: ADME, cell-free
Procedure, shortened: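 Human plasma albumin-depleted, not fully, and diluted to 1 mg/mL. A 10 mM DMSO compound stock diluted 1:10 into it; incubated at 37 °C for 1 or 3 h. Samples desalted on C4 tips and analysed by MALDI TOF/TOF (sinapinic acid matrix, ovalbumin internal standard) for mass shifts.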

Sphingosine kinase 1 = Sphingosine kinase 1 (Homo sapiens, UniProt Q9NYA1); test: Inhibition of SPHK1 (unknown origin) by ADP-GLO assay
Procedure, shortened: (§1)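 Reaction Biology panel using ADP-Glo format at 10 μM ATP. Substrate was sphingosine for SPHK1 and SPHK2, and phosphatidylinositol for the other enzymes.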

Sphingosine kinase 2 = biological target: T3, Sphingosine kinase 2 (Homo sapiens, UniProt Q9NRA0); test: Inhibition of SPHK2 (unknown origin) by ADP-GLO assay
T3 sequence (Q9NRA0 whole entry): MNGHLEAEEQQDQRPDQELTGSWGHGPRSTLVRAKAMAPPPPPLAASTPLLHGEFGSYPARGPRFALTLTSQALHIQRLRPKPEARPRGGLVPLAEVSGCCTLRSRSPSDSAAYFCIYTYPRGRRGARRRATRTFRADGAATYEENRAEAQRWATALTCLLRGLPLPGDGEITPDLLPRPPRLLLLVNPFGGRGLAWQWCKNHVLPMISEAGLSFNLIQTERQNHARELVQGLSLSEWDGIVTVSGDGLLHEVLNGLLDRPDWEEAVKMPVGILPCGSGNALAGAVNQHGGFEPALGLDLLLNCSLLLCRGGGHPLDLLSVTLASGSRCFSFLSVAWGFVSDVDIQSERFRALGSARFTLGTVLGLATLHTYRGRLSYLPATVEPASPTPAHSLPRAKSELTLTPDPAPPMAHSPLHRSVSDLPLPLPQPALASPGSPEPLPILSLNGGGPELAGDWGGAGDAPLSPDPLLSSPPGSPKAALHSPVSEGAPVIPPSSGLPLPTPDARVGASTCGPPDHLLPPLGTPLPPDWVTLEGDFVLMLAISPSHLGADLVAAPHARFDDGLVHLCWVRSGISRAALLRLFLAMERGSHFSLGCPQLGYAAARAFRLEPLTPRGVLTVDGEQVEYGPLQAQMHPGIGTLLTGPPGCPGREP
Procedure, shortened: as §1

Mus musculus [7] = test: In vivo inhibition of PI3Kalpha in nude nu/nu mouse assessed as free P110alpha levels at 100 mg/kg, ip qd administered for 5 consecutive days measured 1 to 4 hrs post last dose by immunoblot method; assay type: functional, organism-based; design: dose 100 mg/kg
Procedure, shortened: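 Female nu/nu mice (n = 3/group) dosed ip at 100 mg/kg once daily for 5 days. Spleens harvested 1, 4 and 24 h after the last dose and homogenized. Lysate (150 μg protein) incubated with a biotinylated covalent probe at 1 μM for 1 h at RT, then immunoprecipitated with anti-p110α overnight at 4 °C. Immunoblot: streptavidin signal normalized to total p110α, expressed as % of vehicle.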

[8] = biological target: Phosphatidylinositol 4-phosphate 3-kinase C2 domain-containing subunit alpha (Homo sapiens, UniProt O00443); test: Inhibition of PI3KC2A (unknown origin) by ADP-GLO assay
Procedure, shortened: as §1

Mus musculus [9] = test: In vivo inhibition of PI3Kalpha in nude nu/nu mouse spleen assessed as inhibition of Akt Ser473 phosphorylation at 100 mg/kg, ip qd administered for 5 consecutive days measured 1 to 4 hrs post last dose by immunoblotting method; assay type: functional, organism-based; design: dose 100 mg/kg
Procedure, shortened: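 Female nu/nu mice (n = 3/group) dosed ip at 100 mg/kg once daily for 5 days. Spleens collected 1, 4 and 24 h post last dose, frozen, then homogenized in extraction buffer with protease and phosphatase inhibitors. Lysates immunoblotted for P-Akt Ser473.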

[10] = biological target: Phosphatidylinositol 4-kinase alpha (Homo sapiens, UniProt P42356); test: Inhibition of PI4Kalpha (unknown origin) by ADP-GLO assay
Procedure, shortened: as §1

[11] = biological target: Phosphatidylinositol 4,5-bisphosphate 3-kinase catalytic subunit alpha isoform (Homo sapiens) (UniProt P42336); settings: SK-OV-3, 500 nM; remark: listed apart in the source
[12] = biological target: Phosphatidylinositol 4-kinase beta (Homo sapiens, UniProt Q9UBF8); test: Inhibition of PI4Kbeta (unknown origin) by ADP-GLO assay
Procedure, shortened: as §1

[13] = biological target: Phosphatidylinositol 3-kinase catalytic subunit type 3 (Homo sapiens, UniProt Q8NEB9); test: Inhibition of PI3KC3 (unknown origin) by ADP-GLO assay
Procedure, shortened: as §1

Chain of Phosphatidylinositol 4,5-bisphosphate 3-kinase catalytic subunit alpha isoform (Homo sapiens) (P42336 whole entry, canonical isoform): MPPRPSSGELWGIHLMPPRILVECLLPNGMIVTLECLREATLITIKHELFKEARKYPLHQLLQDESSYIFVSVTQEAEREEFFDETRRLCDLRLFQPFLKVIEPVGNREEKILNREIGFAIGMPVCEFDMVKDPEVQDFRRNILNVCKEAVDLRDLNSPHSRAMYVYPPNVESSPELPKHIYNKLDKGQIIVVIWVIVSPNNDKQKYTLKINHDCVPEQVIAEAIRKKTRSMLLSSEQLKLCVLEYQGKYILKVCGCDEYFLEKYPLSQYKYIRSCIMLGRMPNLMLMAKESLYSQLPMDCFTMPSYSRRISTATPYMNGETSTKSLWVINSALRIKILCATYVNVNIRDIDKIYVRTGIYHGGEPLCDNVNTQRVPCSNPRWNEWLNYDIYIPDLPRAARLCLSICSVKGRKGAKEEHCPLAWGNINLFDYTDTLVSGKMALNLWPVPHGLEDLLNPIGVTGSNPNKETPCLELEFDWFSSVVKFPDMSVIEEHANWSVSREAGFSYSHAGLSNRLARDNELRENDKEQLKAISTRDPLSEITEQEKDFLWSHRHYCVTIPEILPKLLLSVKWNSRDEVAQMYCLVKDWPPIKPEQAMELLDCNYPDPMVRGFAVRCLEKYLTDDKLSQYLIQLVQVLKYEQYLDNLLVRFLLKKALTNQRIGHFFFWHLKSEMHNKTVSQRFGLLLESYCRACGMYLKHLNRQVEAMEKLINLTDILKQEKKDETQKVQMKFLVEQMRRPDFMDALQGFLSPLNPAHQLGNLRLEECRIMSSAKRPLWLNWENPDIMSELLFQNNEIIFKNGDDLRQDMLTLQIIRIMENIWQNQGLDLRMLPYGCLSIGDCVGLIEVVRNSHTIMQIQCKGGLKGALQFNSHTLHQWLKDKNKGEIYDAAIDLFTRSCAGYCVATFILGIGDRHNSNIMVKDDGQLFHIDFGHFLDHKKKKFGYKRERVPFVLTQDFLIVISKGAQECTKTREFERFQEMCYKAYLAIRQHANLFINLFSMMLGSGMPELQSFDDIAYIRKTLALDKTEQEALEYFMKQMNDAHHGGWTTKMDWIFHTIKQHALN
Chain of Phosphatidylinositol 4,5-bisphosphate 3-kinase catalytic subunit gamma isoform (P48736 whole entry, canonical isoform): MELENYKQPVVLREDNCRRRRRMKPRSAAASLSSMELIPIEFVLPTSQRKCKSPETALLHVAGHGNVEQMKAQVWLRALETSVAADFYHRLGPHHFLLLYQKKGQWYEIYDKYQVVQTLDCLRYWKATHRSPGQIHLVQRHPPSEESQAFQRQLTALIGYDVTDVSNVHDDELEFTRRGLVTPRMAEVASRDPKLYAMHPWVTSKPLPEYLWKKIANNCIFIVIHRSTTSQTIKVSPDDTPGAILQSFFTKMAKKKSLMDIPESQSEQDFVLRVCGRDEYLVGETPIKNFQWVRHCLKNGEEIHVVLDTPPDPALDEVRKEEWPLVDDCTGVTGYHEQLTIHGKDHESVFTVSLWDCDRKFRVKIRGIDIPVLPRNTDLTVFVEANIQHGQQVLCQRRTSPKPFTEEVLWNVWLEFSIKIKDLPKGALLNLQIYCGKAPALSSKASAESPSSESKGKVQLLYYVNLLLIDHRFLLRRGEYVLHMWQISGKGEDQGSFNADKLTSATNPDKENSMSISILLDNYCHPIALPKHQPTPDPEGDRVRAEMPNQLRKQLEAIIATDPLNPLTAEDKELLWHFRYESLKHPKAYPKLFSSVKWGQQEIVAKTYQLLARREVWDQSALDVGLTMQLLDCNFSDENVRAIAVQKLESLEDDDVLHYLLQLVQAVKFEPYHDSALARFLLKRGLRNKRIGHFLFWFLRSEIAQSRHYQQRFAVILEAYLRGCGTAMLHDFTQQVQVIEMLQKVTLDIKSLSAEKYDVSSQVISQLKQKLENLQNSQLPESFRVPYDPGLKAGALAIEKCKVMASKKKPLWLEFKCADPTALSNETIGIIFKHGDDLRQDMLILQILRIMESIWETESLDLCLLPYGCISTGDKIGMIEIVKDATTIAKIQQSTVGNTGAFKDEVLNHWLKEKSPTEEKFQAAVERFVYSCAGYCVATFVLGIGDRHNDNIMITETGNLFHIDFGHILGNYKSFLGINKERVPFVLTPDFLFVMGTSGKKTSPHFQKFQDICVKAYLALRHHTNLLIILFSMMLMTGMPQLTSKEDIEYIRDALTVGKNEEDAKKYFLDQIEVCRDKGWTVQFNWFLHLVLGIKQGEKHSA
Chain of Sphingosine kinase 1 (Q9NYA1 whole entry): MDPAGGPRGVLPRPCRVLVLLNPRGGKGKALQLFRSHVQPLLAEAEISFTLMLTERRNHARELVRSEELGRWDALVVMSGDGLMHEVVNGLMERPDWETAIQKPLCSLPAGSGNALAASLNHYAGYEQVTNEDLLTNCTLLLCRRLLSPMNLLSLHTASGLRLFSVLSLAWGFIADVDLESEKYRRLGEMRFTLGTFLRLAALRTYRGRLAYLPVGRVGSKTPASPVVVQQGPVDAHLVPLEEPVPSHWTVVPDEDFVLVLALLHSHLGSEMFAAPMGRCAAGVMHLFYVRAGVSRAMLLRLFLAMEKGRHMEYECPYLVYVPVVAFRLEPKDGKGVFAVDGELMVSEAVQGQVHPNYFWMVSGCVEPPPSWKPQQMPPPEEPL
Chain of Phosphatidylinositol 4-kinase beta (Q9UBF8 whole entry): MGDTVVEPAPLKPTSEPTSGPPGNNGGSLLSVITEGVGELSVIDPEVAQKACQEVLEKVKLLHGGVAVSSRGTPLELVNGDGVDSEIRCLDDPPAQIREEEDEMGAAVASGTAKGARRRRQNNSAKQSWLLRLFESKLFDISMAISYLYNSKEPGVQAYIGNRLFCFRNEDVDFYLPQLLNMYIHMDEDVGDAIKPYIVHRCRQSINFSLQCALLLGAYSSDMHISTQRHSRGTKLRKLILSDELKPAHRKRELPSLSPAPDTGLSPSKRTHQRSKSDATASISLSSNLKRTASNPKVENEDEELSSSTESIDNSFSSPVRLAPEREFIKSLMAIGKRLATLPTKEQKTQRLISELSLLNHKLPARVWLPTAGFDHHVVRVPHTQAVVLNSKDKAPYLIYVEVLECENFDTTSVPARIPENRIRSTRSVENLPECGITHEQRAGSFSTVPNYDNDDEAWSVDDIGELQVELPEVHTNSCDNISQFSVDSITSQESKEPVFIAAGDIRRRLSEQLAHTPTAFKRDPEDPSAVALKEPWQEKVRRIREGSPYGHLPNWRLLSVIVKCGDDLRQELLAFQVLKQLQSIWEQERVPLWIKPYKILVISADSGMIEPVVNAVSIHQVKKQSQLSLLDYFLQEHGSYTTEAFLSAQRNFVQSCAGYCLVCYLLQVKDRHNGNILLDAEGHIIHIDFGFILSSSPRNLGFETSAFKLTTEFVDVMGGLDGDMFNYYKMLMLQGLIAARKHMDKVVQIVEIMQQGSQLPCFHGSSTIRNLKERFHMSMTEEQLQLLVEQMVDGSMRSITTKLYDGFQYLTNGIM

inhibition [1]	GI50 (MCF7) [nM]	inhibition [2]	GI50 (SK-OV-3) [nM]	pIC50 [3]	pIC50 [4]	Activity [5]	pIC50 [6]	PPB (Plasma)	pIC50 (Sphingosine kinase 1)	pIC50 (Sphingosine kinase 2)	pIC50 [8]	pIC50 [10]	inhibition [11]	pIC50 [12]	pIC50 [13]	SMILES	Activity (Mus musculus [7])	Activity (Mus musculus [9])
inactive	70.2	Active	148	–	–	–	–	–	–	–	–	–	–	–	–	CS(=O)(=O)N1CCN(Cc2cc3nc(-c4cccc5[nH]ncc45)nc(N4CCOCC4)c3s2)CC1 [PICTILISIB]	–	–
–	54.7	–	77.6	6.78	6.62	inactive	5.52	Not Active	< 6.00	< 6.00	< 6.00	< 6.00	Active	< 6.00	< 6.00	CC(C)=CC(=O)CCC(=O)N1CCN(Cc2cc3nc(-c4cccc5[nH]ncc45)nc(N4CCOCC4)c3s2)CC1	Active	Active
